The first assay deals with Melanocyte-stimulating hormone receptor (Mus musculus, UniProt Q01727). As to the kind of experiment: Agonist activity at mouse MC1R expressed in HEK293 cells by CRE/beta-galactosidase reporter gene assay. The assay is classed as functional, cell-based.
Chain of Melanocyte-stimulating hormone receptor (Q01727 whole entry): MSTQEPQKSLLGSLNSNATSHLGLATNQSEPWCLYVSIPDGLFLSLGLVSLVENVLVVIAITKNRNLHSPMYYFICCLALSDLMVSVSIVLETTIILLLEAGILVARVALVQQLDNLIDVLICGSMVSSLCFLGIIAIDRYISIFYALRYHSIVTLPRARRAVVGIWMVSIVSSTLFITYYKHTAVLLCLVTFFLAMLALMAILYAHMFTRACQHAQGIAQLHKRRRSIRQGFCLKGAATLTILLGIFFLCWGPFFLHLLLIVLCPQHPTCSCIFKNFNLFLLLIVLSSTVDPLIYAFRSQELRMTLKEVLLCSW
Conditions: not given
The gist of the method:
(§1)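 HEK293 cells stably expressing the mouse receptor (G418 selection) were transfected with CRE/β-galactosidase reporter. Lysates were read with ONPG substrate at OD405 and normalized to protein (OD595) and to a 10^-4 M forskolin control.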
Chain of Melanocortin receptor 4 (Mus musculus) (P56450 whole entry): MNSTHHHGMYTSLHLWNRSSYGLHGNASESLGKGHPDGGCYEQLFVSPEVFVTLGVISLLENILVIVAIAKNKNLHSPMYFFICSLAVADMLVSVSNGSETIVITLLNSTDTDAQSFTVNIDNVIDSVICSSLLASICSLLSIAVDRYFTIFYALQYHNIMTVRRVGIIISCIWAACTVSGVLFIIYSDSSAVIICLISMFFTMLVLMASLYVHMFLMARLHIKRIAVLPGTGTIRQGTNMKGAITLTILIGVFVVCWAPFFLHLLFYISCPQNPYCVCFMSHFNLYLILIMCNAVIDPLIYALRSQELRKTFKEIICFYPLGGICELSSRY
T1 sequence (P56450 whole entry): as above
Chain of Melanocyte-stimulating hormone receptor (Mus musculus) (Q01727 whole entry, looked up): as the sequence (Q01727 whole entry) above
Chain of Melanocortin receptor 5 (P41149 whole entry): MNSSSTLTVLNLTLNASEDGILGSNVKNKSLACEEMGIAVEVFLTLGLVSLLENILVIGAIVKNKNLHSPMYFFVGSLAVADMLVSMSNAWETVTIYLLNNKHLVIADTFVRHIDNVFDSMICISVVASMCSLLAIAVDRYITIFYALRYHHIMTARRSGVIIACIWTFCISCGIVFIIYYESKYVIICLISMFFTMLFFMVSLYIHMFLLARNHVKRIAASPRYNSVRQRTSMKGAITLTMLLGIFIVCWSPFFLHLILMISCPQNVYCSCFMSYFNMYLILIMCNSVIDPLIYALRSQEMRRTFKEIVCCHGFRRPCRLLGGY
In general, EC50 refers to the concentration giving half of the maximal effect. A low value points to a more potent agent. In the case of `CC(=O)N[C@@H](Cc1cnc[nH]1)C(=O)N[C@H](Cc1ccc(F)cc1)C(=O)N[C@@H](CCCN=C(N)N)C(=O)N[C@@H](Cc1c[nH]c2ccccc12)C(N)=O`, the EC50 was 53.7 nM.
Take `CC(=O)N[C@@H](Cc1cnc[nH]1)C(=O)N[C@H](Cc1ccc(O)cc1)C(=O)N[C@@H](CCCNC(=N)N)C(=O)N[C@@H](Cc1c[nH]c2ccccc12)C(N)=O`: the EC50 was 2600 nM.
In the case of `CC(=O)N[C@@H](Cc1cnc[nH]1)C(=O)N[C@H](Cc1ccc(C(=O)c2ccccc2)cc1)C(=O)N[C@@H](CCCNC(=N)N)C(=O)N[C@@H](Cc1c[nH]c2ccccc12)C(N)=O`, a half-maximal effect (EC50) was put at 180 nM.

The next assay deals with Melanocortin receptor 3 (Mus musculus, UniProt P33033). Kind of assay: Agonist activity at mouse MC3R expressed in HEK293 cells by CRE/beta-galactosidase reporter gene assay. The assay is classed as functional, cell-based.
Chain of Melanocortin receptor 3 (P33033 whole entry): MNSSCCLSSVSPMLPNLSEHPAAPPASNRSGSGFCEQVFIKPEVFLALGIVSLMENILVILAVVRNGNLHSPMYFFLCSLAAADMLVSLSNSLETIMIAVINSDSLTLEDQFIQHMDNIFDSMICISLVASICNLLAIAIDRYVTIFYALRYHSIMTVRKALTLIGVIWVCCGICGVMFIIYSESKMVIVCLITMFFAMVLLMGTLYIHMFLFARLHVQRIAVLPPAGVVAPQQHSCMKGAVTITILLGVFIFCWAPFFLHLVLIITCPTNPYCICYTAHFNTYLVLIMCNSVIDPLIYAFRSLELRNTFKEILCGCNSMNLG
Conditions: not given
The gist of the method:
as §1
(In general: In a reporter assay the amount or activity of a reporter protein is the signal.)
With `CC(=O)N[C@@H](Cc1cnc[nH]1)C(=O)N[C@H](Cc1ccc(O)cc1)C(=O)N[C@@H](CCCNC(=N)N)C(=O)N[C@@H](Cc1c[nH]c2ccccc12)C(N)=O`, the EC50 is 12500 nM.

The next assay has as its target Melanocortin receptor 4 (Mus musculus) (UniProt P56450). Kind of assay: Agonist activity at mouse MC4R expressed in HEK293 cells by CRE/beta-galactosidase reporter gene assay relative to Ac-His-DPhe7-Arg-Trp-NH2 peptide. The assay is classed as functional, cell-based.
Conditions: not given
The gist of the method: (§2)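 HEK293 cells stably expressing the mouse receptor (G418 selection) were transfected with CRE/β-galactosidase reporter. After 48 h they were stimulated for 6 h with peptide (10^-4–10^-12 M) in DMEM with 0.1 mg/mL BSA and 0.1 mM IBMX. Lysates were read with ONPG substrate at OD405 and normalized to protein (OD595) and to a 10^-4 M forskolin control.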
For `CC(=O)N[C@@H](Cc1cnc[nH]1)C(=O)N[C@H](Cc1ccc(O)cc1)C(=O)N[C@@H](CCCNC(=N)N)C(=O)N[C@@H](Cc1c[nH]c2ccccc12)C(N)=O`, the fold change (FC) was found to be 171.
For `CC(=O)N[C@@H](Cc1cnc[nH]1)C(=O)N[C@H](Cc1ccc(N)cc1)C(=O)N[C@@H](CCCNC(=N)N)C(=O)N[C@@H](Cc1c[nH]c2ccccc12)C(N)=O`, the fold change (FC) stood at 96.
On to `CC(=O)N[C@@H](Cc1cnc[nH]1)C(=O)N[C@H](Cc1ccc(C)cc1)C(=O)N[C@@H](CCCNC(=N)N)C(=O)N[C@@H](Cc1c[nH]c2ccccc12)C(N)=O`, for which the fold change (FC) amounted to 2.
As to `CC(=O)N[C@@H](Cc1cnc[nH]1)C(=O)N[C@H](Cc1ccccc1)C(=O)N[C@@H](CCCNC(=N)N)C(=O)N[C@@H](Cc1c[nH]c2ccccc12)C(N)=O`, the fold change (FC) turned out to be 1.

The target in another assay is Melanocortin receptor 3 (Mus musculus) (UniProt P33033). Kind of assay: Agonist activity at mouse MC3R expressed in HEK293 cells by CRE/beta-galactosidase reporter gene assay relative to Ac-His-DPhe7-Arg-Trp-NH2 peptide. The assay is classed as functional, cell-based.
Chain of Melanocortin receptor 3 (Mus musculus) (P33033 whole entry): as above
Conditions: not given
The gist of the method: as §2
Take `CC(=O)N[C@@H](Cc1cnc[nH]1)C(=O)N[C@H](Cc1ccc(O)cc1)C(=O)N[C@@H](CCCNC(=N)N)C(=O)N[C@@H](Cc1c[nH]c2ccccc12)C(N)=O`: the fold change (FC) is 99.
Take `CC(=O)N[C@@H](Cc1cnc[nH]1)C(=O)N[C@H](Cc1ccc(N)cc1)C(=O)N[C@@H](CCCNC(=N)N)C(=O)N[C@@H](Cc1c[nH]c2ccccc12)C(N)=O`: the fold change (FC) was found to be 130.
On to `CC(=O)N[C@@H](Cc1cnc[nH]1)C(=O)N[C@H](Cc1ccc(F)cc1)C(=O)N[C@@H](CCCNC(=N)N)C(=O)N[C@@H](Cc1c[nH]c2ccccc12)C(N)=O`, for which the fold change (FC) was -2.
As to `CC(=O)N[C@@H](Cc1cnc[nH]1)C(=O)N[C@H](Cc1ccc([N+](=O)[O-])cc1)C(=O)N[C@@H](CCCNC(=N)N)C(=O)N[C@@H](Cc1c[nH]c2ccccc12)C(N)=O`, the fold change (FC) stood at 5.
With `CC(=O)N[C@@H](Cc1cnc[nH]1)C(=O)N[C@H](Cc1ccccc1)C(=O)N[C@@H](CCCNC(=N)N)C(=O)N[C@@H](Cc1c[nH]c2ccccc12)C(N)=O`, the fold change (FC) amounted to 1.

Another assay concerns the target T1, Melanocortin receptor 4 (Mus musculus, UniProt P56450). Kind of assay: Agonist activity at mouse MC4R expressed in HEK293 cells by CRE/beta-galactosidase reporter gene assay. The class given is functional, cell-based.
Conditions: not given
The gist of the method: as §2
`CC(=O)N[C@@H](Cc1cnc[nH]1)C(=O)N[C@H](Cc1ccccc1)C(=O)N[C@@H](CCCN=C(N)N)C(=O)N[C@@H](Cc1c[nH]c2ccccc12)C(N)=O`: the EC50 stood at 2.28 nM.
For the compound `CC(=O)N[C@@H](Cc1cnc[nH]1)C(=O)N[C@H](Cc1ccc(O)cc1)C(=O)N[C@@H](CCCNC(=N)N)C(=O)N[C@@H](Cc1c[nH]c2ccccc12)C(N)=O`, the EC50 is 390 nM.
`CC(=O)N[C@@H](Cc1cnc[nH]1)C(=O)N[C@H](Cc1ccc(C(=O)c2ccccc2)cc1)C(=O)N[C@@H](CCCNC(=N)N)C(=O)N[C@@H](Cc1c[nH]c2ccccc12)C(N)=O` had an EC50 of 63.8 nM.

The species named for a further assay is Mus musculus. As to the kind of experiment: Selectivity for mouse MC4R over mouse MC1R by CRE/beta-galactosidase reporter gene assay.
Conditions: not given
Turning to `CC(=O)N[C@@H](Cc1cnc[nH]1)C(=O)N[C@H](Cc1ccc(F)cc1)C(=O)N[C@@H](CCCNC(=N)N)C(=O)N[C@@H](Cc1c[nH]c2ccccc12)C(N)=O`, the Ratio EC50 turned out to be 200.

A further assay addresses Melanocyte-stimulating hormone receptor (Mus musculus) (UniProt Q01727). As to the kind of experiment: Agonist activity at mouse MC1R expressed in HEK293 cells by CRE/beta-galactosidase reporter gene assay relative to Ac-His-DPhe7-Arg-Trp-NH2 peptide. The class given is functional, cell-based.
Conditions: not given
The gist of the method:
as §2
Consider `CC(=O)N[C@@H](Cc1cnc[nH]1)C(=O)N[C@H](Cc1ccc(O)cc1)C(=O)N[C@@H](CCCNC(=N)N)C(=O)N[C@@H](Cc1c[nH]c2ccccc12)C(N)=O`, for which the fold change (FC) came to 23.
As for `CC(=O)N[C@@H](Cc1cnc[nH]1)C(=O)N[C@H](Cc1ccc(N)cc1)C(=O)N[C@@H](CCCNC(=N)N)C(=O)N[C@@H](Cc1c[nH]c2ccccc12)C(N)=O`, the fold change (FC) was 21.
Take `CC(=O)N[C@@H](Cc1cnc[nH]1)C(=O)N[C@H](Cc1ccc(F)cc1)C(=O)N[C@@H](CCCNC(=N)N)C(=O)N[C@@H](Cc1c[nH]c2ccccc12)C(N)=O`: the fold change (FC) was -2.
In the case of `CC(=O)N[C@@H](Cc1cnc[nH]1)C(=O)N[C@H](Cc1ccccc1)C(=O)N[C@@H](CCCNC(=N)N)C(=O)N[C@@H](Cc1c[nH]c2ccccc12)C(N)=O`, the fold change (FC) is 1.

Another assay deals with T1, Melanocortin receptor 4. Kind of assay: Antagonist activity at mouse MC4R expressed in HEK293 cells assessed as effect on MT2 peptide-induced response by CRE/beta-galactosidase reporter gene assay. The class given is functional, cell-based. Particulars: read-out: pA2 (converted).
As for `CC(=O)N[C@@H](Cc1cnc[nH]1)C(=O)N[C@H](Cc1ccccc1)C(=O)N[C@@H](CCCN=C(N)N)C(=O)N[C@@H](Cc1c[nH]c2ccccc12)C(N)=O`, the Kb is 5.01 nM.

In another assay the target is Melanocortin receptor 5 (Mus musculus) (UniProt P41149). As to the kind of experiment: Agonist activity at mouse MC5R expressed in HEK293 cells by CRE/beta-galactosidase reporter gene assay relative to Ac-His-DPhe7-Arg-Trp-NH2 peptide. The class given is functional, cell-based.
Chain of Melanocortin receptor 5 (Mus musculus) (P41149 whole entry): as the sequence (P41149 whole entry) above
Conditions: not given
The gist of the method:
as §2
In the case of `CC(=O)N[C@@H](Cc1cnc[nH]1)C(=O)N[C@H](Cc1ccc(O)cc1)C(=O)N[C@@H](CCCNC(=N)N)C(=O)N[C@@H](Cc1c[nH]c2ccccc12)C(N)=O`, the fold change (FC) was found to be 223.
Still for that read-out and setting: in the case of `CC(=O)N[C@@H](Cc1cnc[nH]1)C(=O)N[C@H](Cc1ccc(N)cc1)C(=O)N[C@@H](CCCNC(=N)N)C(=O)N[C@@H](Cc1c[nH]c2ccccc12)C(N)=O` it was 69; in that of `CC(=O)N[C@@H](Cc1cnc[nH]1)C(=O)N[C@H](Cc1ccc(C)cc1)C(=O)N[C@@H](CCCNC(=N)N)C(=O)N[C@@H](Cc1c[nH]c2ccccc12)C(N)=O`, 2; in that of `CC(=O)N[C@@H](Cc1cnc[nH]1)C(=O)N[C@H](Cc1ccccc1)C(=O)N[C@@H](CCCNC(=N)N)C(=O)N[C@@H](Cc1c[nH]c2ccccc12)C(N)=O`, 1.

For another assay, the species on record is Mus musculus. Kind of assay: Selectivity for mouse MC4R over mouse MC3R by CRE/beta-galactosidase reporter gene assay.
Conditions: not given
In the case of `CC(=O)N[C@@H](Cc1cnc[nH]1)C(=O)N[C@H](Cc1ccc(F)cc1)C(=O)N[C@@H](CCCNC(=N)N)C(=O)N[C@@H](Cc1c[nH]c2ccccc12)C(N)=O`, the Ratio EC50 was determined as 200.

Another assay addresses Melanocortin receptor 5 (Mus musculus, UniProt P41149). Kind of assay: Agonist activity at mouse MC5R expressed in HEK293 cells by CRE/beta-galactosidase reporter gene assay. The class given is functional, cell-based.
Conditions: not given
The gist of the method:
as §2
In turn, `CC(=O)N[C@@H](Cc1cnc[nH]1)C(=O)N[C@H](Cc1ccccc1)C(=O)N[C@@H](CCCN=C(N)N)C(=O)N[C@@H](Cc1c[nH]c2ccccc12)C(N)=O` registered an EC50 of 3.26 nM.
On to `CC(=O)N[C@@H](Cc1cnc[nH]1)C(=O)N[C@H](Cc1ccc(O)cc1)C(=O)N[C@@H](CCCNC(=N)N)C(=O)N[C@@H](Cc1c[nH]c2ccccc12)C(N)=O`, for which the half-maximal effective concentration (EC50) stood at 730 nM.
On to `CC(=O)N[C@@H](Cc1cnc[nH]1)C(=O)N[C@H](Cc1ccc(C(=O)c2ccccc2)cc1)C(=O)N[C@@H](CCCNC(=N)N)C(=O)N[C@@H](Cc1c[nH]c2ccccc12)C(N)=O`, for which a half-maximal effect (EC50) was put at 51.1 nM. Compared with the last compound, the EC50 is about 14-fold lower.
